Assay results published in ChEMBL document CHEMBL1152958 (Bioorg Med Chem, 2009).

Tests used:
[1] = target: T1, Polyunsaturated fatty acid 5-lipoxygenase (Homo sapiens) (UniProt P09917); test: Inhibition of 5LOX-mediated LTB4 formation in stimulated human polymorphonuclear leukocytes at 8 uM
T1 sequence (whole entry): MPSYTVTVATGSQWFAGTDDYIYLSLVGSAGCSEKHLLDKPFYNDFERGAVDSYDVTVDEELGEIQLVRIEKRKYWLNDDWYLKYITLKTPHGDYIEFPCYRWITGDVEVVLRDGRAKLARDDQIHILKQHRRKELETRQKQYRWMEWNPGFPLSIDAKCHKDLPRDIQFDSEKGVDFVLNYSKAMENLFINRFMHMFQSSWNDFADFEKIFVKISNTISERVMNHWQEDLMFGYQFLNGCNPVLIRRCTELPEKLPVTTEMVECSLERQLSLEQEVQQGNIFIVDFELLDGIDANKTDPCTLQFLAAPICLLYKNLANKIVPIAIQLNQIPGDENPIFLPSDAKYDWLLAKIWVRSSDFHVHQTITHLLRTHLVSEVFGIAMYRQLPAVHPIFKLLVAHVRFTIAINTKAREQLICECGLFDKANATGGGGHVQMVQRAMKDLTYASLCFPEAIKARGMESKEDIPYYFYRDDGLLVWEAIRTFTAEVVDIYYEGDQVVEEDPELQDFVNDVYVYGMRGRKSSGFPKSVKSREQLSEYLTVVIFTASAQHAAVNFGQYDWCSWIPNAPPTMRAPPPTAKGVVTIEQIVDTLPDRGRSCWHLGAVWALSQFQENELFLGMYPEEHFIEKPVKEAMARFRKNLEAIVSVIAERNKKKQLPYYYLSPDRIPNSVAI
How it was run: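 5-LOX-mediated LTB4 formation was measured in stimulated human polymorphonuclear leukocytes in 96-well format. […] For IC50, at least 3 concentrations were tested in at least 3 independent experiments, each in duplicate, and IC50 was derived from a semilogarithmic dose plot. Results are given as means ± S.D.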

[2] = target: T2, Prostaglandin G/H synthase 1 (Ovis aries, UniProt P05979); test: Inhibition of COX1 in ram seminal vesicle by enzyme immunoassay
T2 sequence (P05979 whole entry): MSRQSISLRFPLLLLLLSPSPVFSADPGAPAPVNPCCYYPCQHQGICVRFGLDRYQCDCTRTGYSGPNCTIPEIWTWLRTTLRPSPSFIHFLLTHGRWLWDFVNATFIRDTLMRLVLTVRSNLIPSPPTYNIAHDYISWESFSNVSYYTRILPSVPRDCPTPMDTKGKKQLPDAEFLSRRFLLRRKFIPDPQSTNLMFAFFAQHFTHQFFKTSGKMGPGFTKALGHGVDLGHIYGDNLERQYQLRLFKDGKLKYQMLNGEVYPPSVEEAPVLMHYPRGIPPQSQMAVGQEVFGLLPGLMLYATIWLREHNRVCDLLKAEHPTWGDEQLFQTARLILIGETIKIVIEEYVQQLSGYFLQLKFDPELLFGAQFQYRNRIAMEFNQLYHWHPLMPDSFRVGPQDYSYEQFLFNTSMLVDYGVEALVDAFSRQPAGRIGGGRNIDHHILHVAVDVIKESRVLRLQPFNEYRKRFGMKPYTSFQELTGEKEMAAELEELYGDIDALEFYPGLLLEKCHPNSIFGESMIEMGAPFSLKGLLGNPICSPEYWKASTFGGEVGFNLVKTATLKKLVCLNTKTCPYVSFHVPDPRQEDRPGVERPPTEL
How it was run: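 PGE2, the main arachidonic acid metabolite, was quantified by competitive enzyme immunoassay.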

[3] = target: T3, Prostaglandin G/H synthase 2 (Ovis aries) (UniProt P79208); test: Inhibition of COX2 in sheep placental vesicle at 8 uM by enzyme immunoassay
T3 sequence (whole entry): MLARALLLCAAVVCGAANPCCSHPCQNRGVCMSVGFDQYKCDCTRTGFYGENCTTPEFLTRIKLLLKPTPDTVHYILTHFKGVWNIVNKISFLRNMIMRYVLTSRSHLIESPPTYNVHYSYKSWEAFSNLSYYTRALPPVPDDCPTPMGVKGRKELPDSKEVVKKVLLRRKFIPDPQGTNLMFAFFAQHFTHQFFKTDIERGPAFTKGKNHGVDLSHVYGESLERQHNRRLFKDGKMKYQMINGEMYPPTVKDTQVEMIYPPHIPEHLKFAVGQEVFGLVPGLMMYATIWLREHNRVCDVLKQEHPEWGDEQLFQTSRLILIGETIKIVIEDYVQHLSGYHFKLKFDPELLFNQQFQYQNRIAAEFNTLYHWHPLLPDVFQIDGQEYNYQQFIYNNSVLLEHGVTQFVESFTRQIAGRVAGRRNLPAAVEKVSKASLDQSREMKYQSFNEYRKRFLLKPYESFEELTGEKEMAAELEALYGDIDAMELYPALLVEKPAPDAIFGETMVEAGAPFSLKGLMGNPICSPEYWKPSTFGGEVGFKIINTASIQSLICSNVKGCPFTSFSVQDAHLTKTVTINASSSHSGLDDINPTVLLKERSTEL

[4] = target: T4, Prostaglandin G/H synthase 2 (Ovis aries, UniProt P79208); test: Inhibition of COX2 in sheep placental vesicle by enzyme immunoassay
T4 sequence (P79208 whole entry): T3 sequence (whole entry)

[5] = target: T5, Polyunsaturated fatty acid 5-lipoxygenase (Homo sapiens, UniProt P09917); test: Inhibition of 5LOX-mediated LTB4 formation in stimulated human polymorphonuclear leukocytes
T5 sequence (P09917 whole entry): T1 sequence (whole entry)
How it was run: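 5-LOX-mediated LTB4 formation was measured in stimulated human polymorphonuclear leukocytes in 96-well format. For IC50, at least 3 concentrations were tested in at least 3 independent experiments, each in duplicate, and IC50 was derived from a semilogarithmic dose plot. Results are given as means ± S.D.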

[6] = target: T6, Prostaglandin G/H synthase 1 (Ovis aries) (UniProt P05979); test: Inhibition of COX1 in ram seminal vesicle at 8 uM by enzyme immunoassay; format: tissue-based
T6 sequence (whole entry): T2 sequence (P05979 whole entry)

Row | inhibition [1] [%] | IC50 ([2]; read-out: IC50) [nM] | inhibition [3] [%] | IC50 ([4]; read-out: IC50) [nM] | IC50 ([5]; read-out: IC50) [nM] | inhibition [6] [%] | IC50 [2] | IC50 [4] | IC50 [5] | SMILES
1 | 96.4 | 100 | 95.3 | 60 | 1500 | 90.8 | – | – | – | C=CCc1ccc(O)c(-c2ccc(OC)c(CC=C)c2)c1 [METHYLHONOKIOL]
2 | 64.9 | – | 13.8 | – | 4500 | 6.8 | – | – | – | C=CCc1ccc(OC(C)=O)c(-c2ccc(OC(C)=O)c(CC=C)c2)c1
3 | 24.4 | > 20000 | 49.4 | 6900 | – | 27.3 | – | – | – | CCCc1ccc(OC)c(-c2ccc(OC)c(CCC)c2)c1
4 | 27.8 | 11400 | 47.8 | 7700 | 15000 | 45.1 | – | – | – | C=CCc1ccc(OC)c(-c2ccc(OC)c(CC=C)c2)c1
5 | 76.3 | – | 56.3 | 4900 | 2200 | 18 | – | – | – | C=CCc1ccc(OC(C)=O)c(-c2ccc(OC)c(CC=C)c2)c1
6 | 100 | 600 | 75.1 | 2700 | 1000 | 84.8 | – | – | – | C=CCc1ccc(O)c(-c2ccc(O)c(/C=C/C)c2)c1
7 | – | – | – | – | – | – | Not Active | Not Active | Not Active | COc1ccc(-c2cc(CC3CO3)ccc2O)cc1CC1CO1 (centres undefined)
8 | 94 | 1800 | 88.3 | 2100 | 4200 | 91 | – | – | – | C=CCc1ccc(O)c(-c2ccc(O)c(CC=C)c2)c1 [HONOKIOL]

Row | SMILES | inhibition [1] [%] | IC50 ([2]; read-out: IC50) [nM] | inhibition [3] [%] | IC50 ([4]; read-out: IC50) [nM] | IC50 ([5]; read-out: IC50) [nM] | inhibition [6] [%] | IC50 [2] | IC50 [4] | IC50 [5]
9 | C=CCc1ccc(O)c(-c2ccc(OC)c(/C=C/C)c2)c1 | 99.3 | 700 | 81.5 | 200 | 2100 | 80.5 | – | – | –
10 | C=CCc1ccc(O)c(-c2ccc(OC)c(/C=C\C)c2)c1 | 99.9 | 2800 | 62.7 | 900 | 1100 | 68.6 | – | – | –
11 | CCCc1ccc(O)c(-c2ccc(O)c(CCC)c2)c1 | 99.9 | 800 | 81.6 | 2100 | 1700 | 89.6 | – | – | –
12 | CCCc1ccc(O)c(-c2ccc(OC)c(CCC)c2)c1 | 97.1 | 7700 | 11.6 | – | 1400 | 56.5 | – | – | –
